From PubChem BioAssay come the findings set out here.

As a reminder, the viability is a read-out of living cells in per cent, often relative to untreated cells. One may read the inhibition as the relative decrease from the control value, in per cent.

Structures are written as SMILES. Calls of active or inactive are those of the source. Rule as the data show it, unless noted: active = inhibition above about 30%; inactive = the rest.

Test [1] in a line: Her2 expression decrease, cell viability multiplex – SKBR3 breast tumor cells, AlphaScreen, ATP viability, primary screen (AID 461;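 active = Her2 level under about 52% in both replicate screens, with viability over 70% of control, limit read from the data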;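 as to Her2 level: lower value means less Her2 protein in the cells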;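 as to viability: percent of carrier control wells set as 100% viability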). As to conditions: SKBR3 Her2 protein level, 18-24 h, measured here: SKBR3 viability, ATP luminescence, at 10 µM. (In general: Alpha assays give light when donor and acceptor beads are brought close together.)
For test [2], the target named is Receptor tyrosine-protein kinase erbB-2 (Homo sapiens) (UniProt P04626). The description is as above. To be noted: 18-24 h, at 10 µM, stronger effect = lower value.
Test [3] in a line: reduced viability of SK-BR-3 breast cancer cells – cell-based, 24 h, human, pilot screen (AID 572;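 active = viability at or below 10% of carrier control in both of two separate runs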;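 also: compound exposure lasted between 18 and 24 h rather than exactly 24 h; 100% = carrier-treated control wells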). As to conditions: SK-BR-3 viability, CellTiter-Glo luminescence, at 10 µM, stronger effect = lower value. In general terms: In ATP-based viability assays light output follows the ATP content of the culture.
Test [4] in a line: HUVEC growth inhibition – cell-based, human, primary screen (AID 575;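 active = viability at or below 30% in both replicate assays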;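 also: 100% = median of untreated cell wells with 0.1% DMSO on each plate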). As to conditions: HUVEC proliferation, CellTiter-Glo luminescence, 72 h; at 10 µM; stronger effect = lower value. The essentials: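 System – primary HUVEC, no more than 12 passages · Medium – Low-serum (2% FBS) EBM, supplemented · Times – 72 h exposure, 37 °C, 5% CO2, 30 min RT equilibration · Measured by – luminescent ATP assay · Read-out – % viability relative to median vehicle-well signal on each plate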

The nature of test [5]: H69AR cell proliferation blockers – human, duplicate replicates, primary screen (AID 580;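 active = viability at or under a set limit in both replicates, limit being median viability minus 3 SD, cut at about 48% in these data, passing the limit was not always enough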;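 also: 100% = mean luminescence of untreated wells and 0% = no signal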). To be noted: H69AR lung tumor cells viability, ATP luminescence, 72 h; at 10 µM; stronger effect = lower value.
Test [6] can be described thus: MRP1 drug-resistance reversers in H69AR cells – cell-based, doxorubicin co-treatment, pilot screen (AID 601;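 active = viability loss from added drug above about 55%, and viability with drug at most 40%, in both replicates, limit read from the data, passing the limit was not always enough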). As to conditions: CellTiter-Glo, 72 h, at 10 µM; for differential viability (reversal): stronger effect = higher value.
The nature of test [7]: yeast transport mutant growth inhibition pilot in 384-well plates, post-Golgi transport modulator project (AID 636; in the data active = inhibition above about 31%). To be noted: absorbance 615 nm, about 18 h, stronger effect = higher value.
The nature of test [8]: growth suppression of yeast trafficking mutant, preliminary HTS, modulators of trafficking downstream of Golgi apparatus project, 1536-format plate, OD 615 nm (AID 637). To be noted: yeast transport mutant growth, absorbance 615 nm, 18 h; stronger effect = higher value.
Setting [9] is: H69AR cells + 2 uM doxorubicin, measured here: viability with 2 uM doxorubicin, stronger effect = lower value.
Setting [10] is: H69AR cells, compound alone cytotoxicity.

Chain of Receptor tyrosine-protein kinase erbB-2 (Homo sapiens) (P04626 whole entry, looked up): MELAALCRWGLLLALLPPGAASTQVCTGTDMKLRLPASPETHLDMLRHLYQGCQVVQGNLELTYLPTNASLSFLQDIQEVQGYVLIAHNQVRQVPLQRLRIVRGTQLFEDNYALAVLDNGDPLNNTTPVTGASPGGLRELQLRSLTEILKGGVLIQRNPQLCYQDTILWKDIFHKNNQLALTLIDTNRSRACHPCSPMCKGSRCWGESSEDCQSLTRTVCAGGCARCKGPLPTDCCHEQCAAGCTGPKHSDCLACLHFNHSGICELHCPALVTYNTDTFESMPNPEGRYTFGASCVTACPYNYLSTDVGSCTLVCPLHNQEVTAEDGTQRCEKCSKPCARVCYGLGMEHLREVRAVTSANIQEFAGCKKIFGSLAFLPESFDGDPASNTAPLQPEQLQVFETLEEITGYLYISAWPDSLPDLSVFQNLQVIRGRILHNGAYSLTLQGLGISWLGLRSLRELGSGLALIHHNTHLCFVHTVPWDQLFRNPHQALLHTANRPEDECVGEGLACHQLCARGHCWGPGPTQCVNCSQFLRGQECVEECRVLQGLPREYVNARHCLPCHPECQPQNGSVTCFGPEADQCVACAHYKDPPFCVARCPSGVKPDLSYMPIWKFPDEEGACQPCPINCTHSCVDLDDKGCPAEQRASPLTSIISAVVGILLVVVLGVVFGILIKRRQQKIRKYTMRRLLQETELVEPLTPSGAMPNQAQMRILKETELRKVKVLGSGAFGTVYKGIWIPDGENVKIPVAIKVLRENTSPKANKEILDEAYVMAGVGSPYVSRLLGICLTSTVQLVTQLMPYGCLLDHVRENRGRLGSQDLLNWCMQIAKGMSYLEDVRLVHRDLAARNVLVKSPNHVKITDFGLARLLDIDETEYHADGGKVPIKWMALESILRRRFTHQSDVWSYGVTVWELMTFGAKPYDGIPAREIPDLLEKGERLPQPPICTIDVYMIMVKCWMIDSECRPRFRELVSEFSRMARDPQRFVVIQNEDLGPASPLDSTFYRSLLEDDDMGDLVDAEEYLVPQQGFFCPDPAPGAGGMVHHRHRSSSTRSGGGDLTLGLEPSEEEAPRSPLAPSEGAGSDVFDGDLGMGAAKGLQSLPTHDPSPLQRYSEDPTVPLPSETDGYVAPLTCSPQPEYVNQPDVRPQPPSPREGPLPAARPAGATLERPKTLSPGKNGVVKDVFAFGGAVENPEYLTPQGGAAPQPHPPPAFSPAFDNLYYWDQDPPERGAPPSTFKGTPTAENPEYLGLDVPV

Take `Cc1ccc(NC(=O)CCC(=O)O)cc1F`: the viability was 106% in test [1]; 106% (inactive) in test [3]; 88.8% (inactive) in test [4]; 104% (inactive) in test [5]; 91.8% in test [6] (setting [9]); 104% in test [6] (setting [10]). Also, the Her2 level in test [2] is 82.5% (inactive). Further, the differential viability (reversal) in test [6] (H69AR cells + 2 uM doxorubicin) was 12.2% (inactive). Besides, the values for the inhibition in test [7] and in test [8] were -6.3% (inactive) and -2.7% (inactive), respectively.

For the compound `COc1ccccc1N1C(=O)c2ccccc2NC1c1ccncc1` (stereo not given), the viability in test [1] was 104%; in test [3], 104% (inactive); in test [4], 101% (inactive); in test [5], 104% (inactive); in test [6] (setting [9]), 94%; in test [6] (setting [10]), 104%. The Her2 level in test [2] is 100% (inactive). Besides, the differential viability (reversal) in test [6] (H69AR cells + 2 uM doxorubicin) was 9.81% (inactive). Further, the values for the inhibition in test [7] and in test [8] were -1.51% (inactive) and -7.14% (inactive), respectively.

Regarding `CCCCOc1cc(=O)[nH]c(=O)[nH]1`, the viability in test [1] is 108%; in test [3], 108% (inactive); in test [4], 95.2% (inactive); in test [5] it was 102% (inactive); in test [6] (setting [9]), 93.4%; in test [6] (setting [10]), 102%. For the same compound, the Her2 level in test [2] is 99% (inactive). Also, in test [6] (H69AR cells + 2 uM doxorubicin), the differential viability (reversal) is 8.32% (inactive). The results for the inhibition in test [7] and in test [8] were -2.11% (inactive) and -7.33% (inactive), respectively.

For the compound `C=CCSC1=C(C#N)C(c2ccccc2OCC)CC(=O)N1` (stereo not given), the viability in test [1] was 94%; in test [3] it was 94% (inactive); in test [4], 88.3% (inactive); in test [5], 95.3% (inactive); in test [6] (setting [9]) it was 91.8%; in test [6] (setting [10]), 95.3%. In test [2], the Her2 level is 81% (inactive). Moreover, in test [6] (H69AR cells + 2 uM doxorubicin), the differential viability (reversal) was 3.58% (inactive). Also, the inhibition in test [7] was -5.39% (inactive); in test [8], 0.5% (inactive).

On to `O=C(CCc1nc2ccccc2[nH]1)Nc1ccc2c(c1)OCO2`, for which the viability was 79% in test [1]; 79% (inactive) in test [3]; 48.6% (inactive) in test [4]; 90.8% (inactive) in test [5]; 93.1% in test [6] (setting [9]); 90.8% in test [6] (setting [10]). The Her2 level in test [2] was 126% (inactive). Moreover, the differential viability (reversal) in test [6] (H69AR cells + 2 uM doxorubicin) is -2.33% (inactive). In addition, the results for the inhibition in test [7] and in test [8] were 0.9% (inactive) and -4.33% (inactive), respectively.

As to `N/C(=N/O)c1nc(N2CCCC2)nc(N(c2ccccc2)c2ccccc2)n1`, the viability is 108% in test [1]; 108% (inactive) in test [3]; 75.9% (inactive) in test [4]; 65.2% (inactive) in test [5]; 59.4% in test [6] (setting [9]); 65.2% in test [6] (setting [10]). In addition, the Her2 level in test [2] is 93.5% (inactive). For the same compound, the differential viability (reversal) in test [6] (H69AR cells + 2 uM doxorubicin) is 5.79% (inactive). Further, the inhibition in test [7] is -6.62% (inactive); in test [8], 3.17% (inactive).

For `CC(C)(C)OC(=O)NCCc1nnc(SCC(=O)c2ccc(Cl)cc2)o1`, the viability in test [1] is 97.5%; in test [3], 97.5% (inactive); in test [4], 93.1% (inactive); in test [5], 105% (inactive); in test [6] (setting [9]), 92.4%; in test [6] (setting [10]), 105%. The Her2 level in test [2] was 106% (inactive). Further, the differential viability (reversal) in test [6] (H69AR cells + 2 uM doxorubicin) is 13% (inactive). Besides, the values for the inhibition in test [7] and in test [8] were -0.78% (inactive) and -3.83% (inactive), respectively.

Take `Nc1sccc1C(=O)c1ccccc1`: the viability was 85.5% in test [1]; 85.5% (inactive) in test [3]; 82.6% (inactive) in test [4]; 88.5% (inactive) in test [5]; 91.2% in test [6] (setting [9]); 88.5% in test [6] (setting [10]). The Her2 level in test [2] was 118% (inactive). In test [6] (H69AR cells + 2 uM doxorubicin), the differential viability (reversal) was -2.76% (inactive). Also, the inhibition in test [7] is -1.87% (inactive); in test [8], -0.16% (inactive).

For `CC(C(=O)N1CCCCC1)n1sc2ccccc2c1=O` (stereo not given), the viability in test [1] was 119%; in test [3], 119% (inactive); in test [4] it was 88% (inactive); in test [5] it was 87.4% (inactive); in test [6] (setting [9]), 84.3%; in test [6] (setting [10]) it was 87.4%. The Her2 level in test [2] is 102% (inactive). For the same compound, the differential viability (reversal) in test [6] (H69AR cells + 2 uM doxorubicin) was 3.18% (inactive). The inhibition was -1.71% (inactive) in test [7] and 11.4% (inactive) in test [8].

Consider `CC1CCN(C(=O)CSc2nnc(-c3ccc(S(=O)(=O)N4CCOCC4)cc3)n2C)CC1`, for which the viability in test [1] is 108%; in test [3] it was 108% (inactive); in test [4] it was 93.7% (inactive); in test [5] it was 88.3% (inactive); in test [6] (setting [9]), 93.1%; in test [6] (setting [10]) it was 88.3%. Also, the Her2 level in test [2] is 109% (inactive). Besides, the differential viability (reversal) in test [6] (H69AR cells + 2 uM doxorubicin) was -4.8% (inactive). For the same compound, the inhibition was -4.4% (inactive) in test [7] and -2.62% (inactive) in test [8].

As to `O=C(CCCC(=O)N(CC(=O)NC1CCCCC1)Cc1ccc2c(c1)OCO2)Nc1ccccn1`, the viability in test [1] was 102%; in test [3] it was 102% (inactive); in test [4], 101% (inactive); in test [5] it was 92.3% (inactive); in test [6] (setting [9]), 81.9%; in test [6] (setting [10]), 92.3%. For the same compound, in test [2], the Her2 level is 97.5% (inactive). In test [6] (H69AR cells + 2 uM doxorubicin), the differential viability (reversal) was 10.4% (inactive). Also, the inhibition in test [7] is -6.18% (inactive); in test [8], 0.32% (inactive).

Take `COc1cccc(N2CCN(CC(=O)NCc3cccs3)CC2)c1`: the viability in test [1] was 108%; in test [3], 108% (inactive); in test [4] it was 128% (inactive); in test [5] it was 99% (inactive); in test [6] (setting [9]), 92.8%; in test [6] (setting [10]) it was 99%. In addition, the Her2 level in test [2] was 100% (inactive). Moreover, the differential viability (reversal) in test [6] (H69AR cells + 2 uM doxorubicin) was 6.28% (inactive). The results for the inhibition in test [7] and in test [8] were -3.38% (inactive) and -2.17% (inactive), respectively.

`OC(CNCC1COc2ccccc2O1)COCc1cccs1` (stereo not given): the viability in test [1] is 98%; in test [3], 98% (inactive); in test [4] it was 87.5% (inactive); in test [5] it was 83.1% (inactive); in test [6] (setting [9]), 82.1%; in test [6] (setting [10]) it was 83.1%. Further, the Her2 level in test [2] is 89.5% (inactive). For the same compound, the differential viability (reversal) in test [6] (H69AR cells + 2 uM doxorubicin) is 0.95% (inactive). The inhibition was -2.08% (inactive) in test [7] and -7.94% (inactive) in test [8].

With `COc1ccccc1CNS(=O)(=O)c1ccc(NC(C)=O)cc1`, the viability in test [1] was 94.5%; in test [3], 94.5% (inactive); in test [4], 106% (inactive); in test [5] it was 92.9% (inactive); in test [6] (setting [9]), 101%; in test [6] (setting [10]), 92.9%. For the same compound, in test [2], the Her2 level is 84% (inactive). Also, the differential viability (reversal) in test [6] (H69AR cells + 2 uM doxorubicin) was -7.69% (inactive). Also, the results for the inhibition in test [7] and in test [8] were -5.73% (inactive) and 2.22% (inactive), respectively.
